MC4R antagonist = MC4R antagonists of cAMP signaling, primary screen, cell-based, TR-FRET, antagonist arm of biased-ligand search; AID 540295, 2011; MC4R-expressing cells, MTII-stimulated cAMP, LANCE TR-FRET; inhibition, % at 6.5 µM; 360,000 compounds, 0.48% hits;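 active = inhibition above its plate's cutoff, the mean of tested wells on that plate plus 3 SD, cut at about 29% in these data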
Target sequence (P32245 whole entry, looked up): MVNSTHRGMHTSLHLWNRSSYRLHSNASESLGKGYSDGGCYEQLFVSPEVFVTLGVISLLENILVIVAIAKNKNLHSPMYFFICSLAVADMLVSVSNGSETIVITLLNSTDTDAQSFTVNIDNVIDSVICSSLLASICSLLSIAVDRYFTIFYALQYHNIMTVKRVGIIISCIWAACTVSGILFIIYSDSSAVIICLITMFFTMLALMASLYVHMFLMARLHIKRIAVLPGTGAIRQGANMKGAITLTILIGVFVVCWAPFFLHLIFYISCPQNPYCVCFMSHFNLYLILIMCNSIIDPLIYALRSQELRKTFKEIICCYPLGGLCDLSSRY
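System: U2OS-MC4R stable cell line; Technique: Eu-cAMP/anti-cAMP TR-FRET, emission 671 nm; Repeats: single well per compound; Also added: Melanotan II; Dosing: one concentration, 6.5 µM nominal; Schedule: 30-min compound, 1-h challenge, 1-h detection, room temperature.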
ATG4B inhibitor = ATG4B protease inhibitors, primary screen, biochemical, fluorescence, uHTS | inhibition, % at 8.33 µM | 340,000 compounds, 0.51% hits | ATG4B cleavage of LC3-PLA2, NBD-HPC fluorescence, 1 h; in the data active = inhibition above about 40%
Target sequence (Q9Y4P1 whole entry, looked up): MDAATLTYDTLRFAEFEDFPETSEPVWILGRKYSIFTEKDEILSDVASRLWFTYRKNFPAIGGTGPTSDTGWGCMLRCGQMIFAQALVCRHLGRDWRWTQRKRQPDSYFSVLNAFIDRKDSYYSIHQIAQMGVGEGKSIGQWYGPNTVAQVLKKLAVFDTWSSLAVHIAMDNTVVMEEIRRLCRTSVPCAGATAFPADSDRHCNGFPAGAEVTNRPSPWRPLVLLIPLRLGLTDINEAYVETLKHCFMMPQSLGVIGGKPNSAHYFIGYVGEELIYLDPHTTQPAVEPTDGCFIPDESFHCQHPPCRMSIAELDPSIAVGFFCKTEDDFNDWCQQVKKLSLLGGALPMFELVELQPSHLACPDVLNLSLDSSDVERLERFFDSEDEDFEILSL
MC4R ag barr = MC4R agonists recruiting beta-arrestin, primary screen, cell-based, luminescence, agonist arm of biased-ligand search. U2OS MC4R beta-arrestin complementation; percent of melanotan II response, DMSO zero. activation, % at 8.9 µM. AID 540308, 2011. 360,000 compounds, 0.98% hits;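 active = activation above a per-plate cutoff, the mean activation of sample wells on that plate plus 3 SD, cut at about 8% in these data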
SMARCA2 activ = SMARCA2 (BRM) function activators, primary screen, cell-based, luminescence, high throughput | 370,000 compounds, 1% hits | MG213 cells, MMTV-luciferase reporter, dexamethasone, overnight | activation, % at 9.1 µM; in the data active = activation above about 7.8%
MPTP inh = mitochondrial permeability transition pore inhibitors, primary screen, biochemical, isolated mouse mitochondria, absorbance | Ca2+ swelling absorbance, 30 min | inhibition, % at 10 µM | 360,000 compounds, 1.4% hits | AID 602449, 2012;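 active = inhibition of 50% or more, scaled per plate between neutral and stimulator controls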
MC4R barr ag = MC4R beta-arrestin agonists, retest, confirmation, cell-based, luminescence, U2OS; activation, % at 8.9 µM; 2,400 compounds, 31% hits; shares compounds with MC4R ag barr; U2OS MC4R beta-arrestin recruitment; scaled DMSO 0%, Melanotan II 100%;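 active = mean activation across replicates above the hit cutoff set in the earlier primary screen, cut at about 8% in these data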
MOR DOR agonist = agonists of MOR-DOR heterodimerization, counter-screen for MC4R biased agonist project, cell-based, luminescence. shares compounds with MC4R ag barr. U2OS PathHunter beta-arrestin, beta-gal luminescence; percent of deltorphin B response, DMSO zero. activation, % at 9.2 µM. 2,400 compounds, 5.8% hits;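 active = mean activation across replicates exceeds the hit threshold derived in the earlier primary screen, cut at about 18% in these data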
Each line names hits and unclear results; the compound was inactive in the other large screens (follow-up assays come after a bar, where shown). Sampled rows, rich in hits. Any-hit rate of the full collection: about 4.1%.

COc1ccc(-c2cc(C(F)(F)F)nc(SCC(=O)NCc3cccs3)n2)cc1	MC4R ag barr 16 | MC4R barr ag inactive | MOR DOR agonist inactive
CCCc1c(C(=O)Nc2ccc(F)cc2F)cnn1-c1ccccc1	none
CCOC(=O)c1c(NC(=O)Cn2nc(C(F)(F)F)cc2C)sc(C)c1C	MC4R ag barr 15 | MC4R barr ag inactive | MOR DOR agonist inactive
CCOc1ccc(/C=C2\NCCc3cc(OCC)c(OCC)cc32)cc1OCC	none (no result: MC4R antagonist, ATG4B inhibitor, MC4R ag barr, MPTP inh)
Cc1ccc(/C=C2\SC(=S)N(CCC(=O)NNC(=O)c3ccccc3O)C2=O)cc1	none
CC(C)c1nnc(NC(=O)c2ccc3c(c2)OCO3)s1	none
Cc1cccc(NC(=O)CNC(=O)c2sc3ccccc3c2Cl)n1	MC4R ag barr 11 | MC4R barr ag inactive | MOR DOR agonist inactive
Cc1ccc(NC(=O)Cc2cccc(OC(F)F)c2)c(S(=O)(=O)N2CCOCC2)c1	none (no result: MC4R antagonist, ATG4B inhibitor, MC4R ag barr, MPTP inh)
O=C(Nc1ccc(Cl)c(Cl)c1)c1ccc(Cl)c(Cl)c1	MC4R ag barr 14.4 | MC4R barr ag inactive | MOR DOR agonist inactive
O=C(NC1CCCCN(Cc2ccc(Cl)cc2)C1=O)c1ccc2ccccc2c1 (centres undefined)	none (no result: MC4R antagonist, ATG4B inhibitor, MC4R ag barr, MPTP inh)
O=C(COc1ccc2ccccc2c1)Nc1ccc2c3c(cccc13)CC2	MC4R ag barr 34 | MC4R barr ag inactive | MOR DOR agonist inactive
COc1ccc(CCNC(=O)CCSc2nc(-c3ccco3)cc(C(F)(F)F)n2)cc1	MC4R ag barr 18 | MC4R barr ag inactive | MOR DOR agonist inactive
Cc1cc(NC(=O)CCN2C(=O)/C(=C/c3ccccc3Cl)SC2=S)no1	MC4R ag barr 16 | MC4R barr ag inactive | MOR DOR agonist inactive
C=CCN1[C@@H](CC(C)C)COc2cccc(F)c2S1(=O)=O	none (no result: MC4R antagonist, ATG4B inhibitor, MC4R ag barr, MPTP inh)
O=C1NC(=S)S/C1=C/c1ccc(N2CCOCC2)o1	none (no result: SMARCA2 activ)
Cc1ccc(NS(=O)(=O)c2ccc(-n3cccn3)cc2)cc1Cl	MC4R ag barr 13 (no result: ATG4B inhibitor) | MC4R barr ag inactive | MOR DOR agonist inactive
Cc1ccccc1C(=O)N1CCC(Oc2cccnc2)CC1	none (no result: MC4R antagonist, ATG4B inhibitor, MC4R ag barr, MPTP inh)
C=CCn1c(SCC(=O)c2ccc(OC)cc2)nnc1-c1cc2cccc(OC)c2o1	MC4R ag barr 53 | MC4R barr ag 12 | MOR DOR agonist inactive
c1ccc(CC(Nc2cccnc2)c2ccccc2)cc1 (centres undefined)	none (no result: MC4R antagonist, ATG4B inhibitor, MC4R ag barr, MPTP inh)
COc1ccc(-c2sc3cc4c(cc3c2C#CC2(N)CCCCC2)OCO4)cc1	MC4R ag barr 16 | MC4R barr ag inactive | MOR DOR agonist inactive
O=C(OCc1cn(Cc2cccc(C(F)(F)F)c2)nn1)N1CCOCC1	none (no result: MC4R antagonist, ATG4B inhibitor, MC4R ag barr, MPTP inh)
Cc1ccc(/C=C2\SC(=S)N(CCC(=O)NNS(=O)(=O)c3ccccc3)C2=O)cc1	MC4R ag barr 47 (no result: SMARCA2 activ) | MC4R barr ag inactive | MOR DOR agonist inactive
O=C(N/N=C/c1ccc(OCc2ccccc2)cc1)c1cccs1	MC4R ag barr 13.3 | MC4R barr ag 20.1 | MOR DOR agonist inactive
CCn1c(-c2nn(-c3ccc(C)cc3)ccc2=O)n[nH]c1=S	none
O=c1c2ccccc2nnn1CSc1nnc(Nc2ccccc2)s1	MC4R ag barr 10 | MC4R barr ag inactive | MOR DOR agonist inactive
CC(/C=N/NC(=O)c1ccc(Br)cc1)=C\c1ccccc1	MC4R ag barr 28.1 | MC4R barr ag inactive | MOR DOR agonist inactive
Cc1ccc2sc(N(CCCN(C)C)C(=O)c3nc4ccccc4s3)nc2c1C	MC4R ag barr 40 | MC4R barr ag 26 | MOR DOR agonist 31
COc1ccc(CN2CCN(c3cccc(C)c3C)CC2)cc1OC	none
CC(C)C[C@@H]1COc2cc(N3CCOCC3)ccc2S(=O)(=O)N1	none (no result: MC4R antagonist, ATG4B inhibitor, MC4R ag barr, MPTP inh)
COc1ccc(-c2nc3c(Br)c(N)c(Br)cc3o2)cc1	MC4R ag barr 11 (no result: SMARCA2 activ) | MC4R barr ag inactive | MOR DOR agonist inactive
CCCCCCC12C(=Cc3cc(C)ccc31)c1ccccc1C(CC(=O)NCc1ccccc1)N2C(=O)OC (centres undefined)	none (no result: MC4R antagonist, ATG4B inhibitor, MC4R ag barr, MPTP inh)
O=C(NC(=S)Nc1ccc(Cc2ccncc2)cc1)c1ccccc1Cl	none
O=C(/C=C(\Nc1cc(Cl)c(Cl)c(Cl)c1)c1ccccc1)c1ccccc1	none (no result: MC4R antagonist, ATG4B inhibitor, MC4R ag barr, MPTP inh)
CCOc1ccc(NC(=S)NC(=O)/C=C/c2ccc(OC)c(OC)c2)c([N+](=O)[O-])c1	MC4R ag barr 17 | MC4R barr ag 12 | MOR DOR agonist inactive
COC(=O)[C@]12C[C@H](CC(=O)N3CCC(c4ccccc4)CC3)C(=O)N(Cc3ccco3)C1=C[C@H](COCc1ccccc1)O[C@@H]2C	none (no result: MC4R antagonist, ATG4B inhibitor, MC4R ag barr, MPTP inh)
Cc1ccc2nc(Nc3ccc4[nH]c(=O)[nH]c4c3)c(-n3nc(C)cc3C)nc2c1	MC4R ag barr 34 | MC4R barr ag 29 | MOR DOR agonist inactive
COc1cc(/C=C2\CC/C(=C\c3ccc(OCCO)c(OC)c3)C2=O)ccc1OCCO	none
O=C(c1ccncc1)N1CCN(c2cc(-c3ccccc3)nc3cc(-c4cccc(Cl)c4)nn23)CC1	none (no result: ATG4B inhibitor)
COc1cccc(-c2ccc(C#N)c(SCC(=O)NCc3ccco3)n2)c1	MC4R ag barr 19 | MC4R barr ag inactive | MOR DOR agonist inactive
CC(=O)Nc1nnc(SCC(=O)Nc2ccc3c(c2)OCCO3)s1	none
CS(=O)(=O)N1CCN(c2nnc(-c3ccccc3)c3ccccc23)CC1	none
O=C(N/C(=C/c1ccc(Cl)cc1)c1nc2ccccc2[nH]1)c1ccco1	none
Cc1ccc(C(C)C)c(OCCNCCc2ccccc2)c1	MC4R ag barr 9.9 | MC4R barr ag inactive | MOR DOR agonist inactive
C(=NN=Cc1c[nH]c2ccccc12)c1c[nH]c2ccccc12	none (no result: ATG4B inhibitor)
Cc1cccc(Nc2nnc(SCC(=O)NC(=O)Nc3ccc4c(c3)OCCO4)s2)c1	MC4R ag barr 22 | MC4R barr ag 11 | MOR DOR agonist inactive
COc1ccc(-c2nnc(SCC(=O)N/N=C\C=C/c3ccco3)n2-c2ccc(C)cc2)cc1	none (no result: MC4R antagonist, ATG4B inhibitor, MC4R ag barr, MPTP inh)
O=C(Nc1cccc(Cl)c1)c1csc(-c2ccccc2)n1	none
O=C(Nc1cccc(C(F)(F)F)c1)c1ccco1	none
